Test [1] addresses T1, Glucocorticoid receptor (Rattus norvegicus) (UniProt P06536).
T1 sequence (whole entry): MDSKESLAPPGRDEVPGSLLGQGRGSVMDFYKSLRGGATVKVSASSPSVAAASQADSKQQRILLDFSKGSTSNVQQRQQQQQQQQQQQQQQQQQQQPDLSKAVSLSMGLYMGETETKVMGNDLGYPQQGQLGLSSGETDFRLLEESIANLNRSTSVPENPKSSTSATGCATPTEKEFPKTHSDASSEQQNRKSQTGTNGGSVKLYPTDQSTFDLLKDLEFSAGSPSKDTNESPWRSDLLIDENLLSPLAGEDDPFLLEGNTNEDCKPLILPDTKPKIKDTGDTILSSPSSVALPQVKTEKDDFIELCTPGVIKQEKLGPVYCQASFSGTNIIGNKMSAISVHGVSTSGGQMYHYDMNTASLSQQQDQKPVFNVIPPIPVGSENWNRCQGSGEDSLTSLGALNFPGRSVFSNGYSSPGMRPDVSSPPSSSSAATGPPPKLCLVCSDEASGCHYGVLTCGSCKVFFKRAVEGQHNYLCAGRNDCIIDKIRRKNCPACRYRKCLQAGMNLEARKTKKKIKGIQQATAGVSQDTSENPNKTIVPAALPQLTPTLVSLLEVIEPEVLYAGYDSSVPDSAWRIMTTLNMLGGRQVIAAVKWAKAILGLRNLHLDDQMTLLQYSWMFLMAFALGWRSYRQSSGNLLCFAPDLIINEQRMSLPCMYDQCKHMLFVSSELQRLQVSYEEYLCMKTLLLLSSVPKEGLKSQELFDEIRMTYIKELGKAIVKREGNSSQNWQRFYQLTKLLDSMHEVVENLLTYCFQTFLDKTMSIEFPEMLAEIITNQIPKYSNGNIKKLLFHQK
Nature of the test: Relative affinity [Ka compound/Ka Dex] for glucocorticoid receptors in cell-free competition assay. A digest of the protocol:
(§1)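 Competition with [3H]Dex for glucocorticoid receptors, in HTC cell cytosol (0 °C) or in intact HTC cells (30 min, 37 °C). Relative affinity is the ratio of Dex to steroid concentrations giving 50% inhibition of [3H]Dex binding, corrected by the Rodbard method for partial receptor occupancy by uncompeted [3H]Dex. Averages of 2–4 experiments.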

Test [2] deals with T1, Glucocorticoid receptor (Rattus norvegicus). Nature of the test: Relative affinity [Ka compound/Ka Dex] for glucocorticoid receptors in whole-cell competition assay. A digest of the protocol: as §1
The target of test [3] is Glucocorticoid receptor (Rattus norvegicus) (UniProt P06536). Particulars: filed as partial agonist.
Test [4] has as its target T1, Glucocorticoid receptor (Rattus norvegicus). Kind of test: Dex-NCS incubation on the subsequent inhibition of exchange binding with [3H]Dexamethasone measured at pH 7.6 at 20h. The conditions noted are these: concentration not given here. A digest of the protocol:
(§2)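 Crude HTC cytosol receptors in TAPS buffer were preincubated 3 h at 0 °C with Dex-NCS (290 or 580 nM) or cortisol (60 or 120 nM). Activated charcoal then removed free steroid and inactivated steroid-free receptors. Cytosol was adjusted to 1.9×10^-8 M [3H]Dex ± 575-fold unlabeled Dex and incubated for the stated times at 0 °C, final pH 8.8 or 7.6. Bound steroid was charcoal-separated; specific = total − nonspecific. Cortisol preincubation defined exchangeable binding. Run in duplicate; mean (SD, n).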

Test [5] shares this target. Kind of test: Dex-NCS incubation on the subsequent inhibition of exchange binding with [3H]dexamethasone measured at pH 7.6 at 3h. The conditions noted are these: concentration not given here. Summed up:
as §2

For test [6] the target is unchanged. Nature of the test: Dex-NCS incubation on the subsequent inhibition of exchange binding with [3H]dexamethasone measured at pH 8.8 at 1h. Particulars: concentration not given here. Summed up: as §2
The target is the same in test [7]. Kind of test: Dex-NCS incubation on the subsequent inhibition of exchange binding with [3H]dexamethasone measured at pH 8.8 at 5h. The conditions noted are these: concentration not given here. Summed up:
as §2

Test [8] has the same target. Nature of the test: Dex-NCS incubation on the subsequent inhibition of exchange binding with [3H]dexamethasone measured at pH 8.8 at 3h. The conditions noted are these: concentration not given here. Summed up: as §2
The target is the same in test [9]. Nature of the test: Dex-NCS incubation on the subsequent inhibition of exchange binding with [3H]dexamethasone measured at pH 7.6 at 5h. The conditions noted are these: concentration not given here. Summed up: as §2
For test [10] the target is unchanged. Kind of test: Dex-NCS incubation on the subsequent inhibition of exchange binding with [3H]dexamethasone measured at pH 7.6 at 1h. The conditions noted are these: concentration not given here. A digest of the protocol:
as §2

Take `C[C@@H]1CC2C3CCC4=CC(=O)C=C[C@]4(C)[C@@]3(F)[C@@H](O)C[C@]2(C)[C@@]1(O)C(=O)COC(=O)c1c(C(F)(F)F)cccc1C(F)(F)F` (some centres not stated): the values for the Relative affinity in test [1] and in test [2] were 0.079 and 0.0087, respectively.
In the case of `C[C@@H]1CC2C3CCC4=CC(=O)C=C[C@]4(C)[C@@]3(F)[C@@H](O)C[C@]2(C)[C@@]1(O)C(=O)CBr` (some centres not stated), the Relative affinity in [1] was 0.021; in test [2], 0.063. Moreover, the Agonist result in test [3] was “Partial agonist”.
What is called inhibition is the percentage by which the read-out fell short of the control. Turning to `C[C@@H]1CC2C3CCC4=CC(=O)C=C[C@]4(C)[C@@]3(F)[C@@H](O)C[C@]2(C)[C@@]1(O)C(=O)CSCCN=C=S` (some centres not stated), the inhibition in test [4] turned out to be 45.7%; in test [5], 60.5%; in [6], 43.8%; in test [7], 34.1%; in test [8], 37%; in test [9], 56.6%. Further, the inhibition in test [10] was 63.2%.
